A short description of data set [1]: Ratio of brain to plasma partition coefficient in Sprague-Dawley rat at 10 mg/kg, po measured at 1 hr. Type of data set: ADME, organism-based. Set-up: dose 10 mg/kg, route oral. An outline of the steps:
(§1)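 Oral CNS distribution study in male Sprague-Dawley rats (n=2), 10 mg/kg; brain and plasma sampled one hour post-dose. Total (Kp) and unbound (Kp,uu) brain-plasma partition coefficients calculated, with unbound fractions from plasma and brain homogenate binding.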

The nature of data set [2]: Fraction unbound in Sprague-Dawley rat brain at 5 uM after 4 hrs by equilibrium dialysis method. Type of data set: ADME, tissue-based. An outline of the steps:
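Nonspecific binding measured in rat brain homogenate to give unbound fraction in brain (fu,br).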
For orientation: Equilibrium dialysis compares concentrations on both sides of a semipermeable membrane.

Data set [3] in a line: Ratio of unbound brain to plasma partition coefficient in Sprague-Dawley rat at 10 mg/kg, po measured at 1 hr. Type of data set: ADME, organism-based. Also noted: dose 10 mg/kg, route oral. An outline of the steps:
as §1

Data set [4] addresses Cytochrome P450 2C9 (Homo sapiens, UniProt P11712). The data set is described as follows: Inhibition of CYP2C9 in human liver microsomes using diclofenac as substrate preincubated for 15 mins followed by NADPH addition measured after 8 mins by LC/MS/MS analysis. Type of data set: ADME. A general note: Liver microsomes are vesicles of endoplasmic reticulum, rich in cytochrome P450 enzymes.

The target in data set [5] is Cytochrome P450 2D6 (Homo sapiens, UniProt P10635). The data set is described as follows: Inhibition of CYP2D6 in human liver microsomes using dextromethorphan as substrate preincubated for 15 mins followed by NADPH addition measured after 8 mins by LC/MS/MS analysis. Type of data set: ADME.
Data set [6] concerns the target Cannabinoid receptor 1 (Homo sapiens) (UniProt P21554). The data set is described as follows: Binding affinity to human CB1 receptor at 10 uM by radioligand binding assay relative to control.
Data set [7] deals with Cynomolgus monkey. The experiment in a line: Volume of distribution at steady state in cynomolgus monkey at 1 mg/kg, iv. It counts as ADME, organism-based, Macaca fascicularis. Set-up: dose 1 mg/kg, route intravenous. The conditions noted are these: in vivo.
Data set [8] concerns Cynomolgus monkey. The experiment in a line: Elimination half life in cynomolgus monkey at 1 mg/kg, iv. Type of data set: ADME, organism-based, Macaca fascicularis. Set-up: dose 1 mg/kg, route intravenous. The following applies: in vivo.
Data set [9] is described as follows: Elimination half life in Sprague-Dawley rat at 1 mg/kg, iv. The following applies: in vivo, read-out: beta t1/2 (converted). Type of data set: ADME, organism-based. Also noted: dose 1 mg/kg, route intravenous.
The nature of data set [10]: Tmax in po dosed Sprague-Dawley rat. It counts as ADME, organism-based. The conditions noted are these: in vivo.
Data set [11] deals with T1, Muscarinic acetylcholine receptor M1 (Rattus norvegicus, UniProt P08482).
T1 sequence (P08482 whole entry): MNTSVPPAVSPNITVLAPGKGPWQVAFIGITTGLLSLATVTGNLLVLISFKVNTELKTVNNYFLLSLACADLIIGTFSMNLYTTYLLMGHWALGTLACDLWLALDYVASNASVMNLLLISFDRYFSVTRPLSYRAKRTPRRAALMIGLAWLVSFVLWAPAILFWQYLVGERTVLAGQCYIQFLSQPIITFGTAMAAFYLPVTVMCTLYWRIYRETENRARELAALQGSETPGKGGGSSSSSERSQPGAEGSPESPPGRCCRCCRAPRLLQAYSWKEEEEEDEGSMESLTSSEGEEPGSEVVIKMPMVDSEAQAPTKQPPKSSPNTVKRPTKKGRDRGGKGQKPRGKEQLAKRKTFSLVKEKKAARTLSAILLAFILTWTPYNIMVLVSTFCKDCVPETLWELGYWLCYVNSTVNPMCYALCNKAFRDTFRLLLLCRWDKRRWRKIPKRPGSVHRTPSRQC
The data set is described as follows: Negative allosteric modulation of rat muscarinic acetylcholine receptor M1 expressed in CHO cells assessed as inhibition of acetylcholine-induced calcium mobilization incubated for 150 secs prior to acetylcholine induction by Fluo-4 AM staining-based fluorescence assay. Type of data set: functional, cell-based. (Calcium assays in cells follow changes in intracellular calcium, usually with a dye or a luminescent sensor.)

In data set [12] the test system is Plasma. The data set is described as follows: Fraction unbound in human plasma at 5 uM after 4 hrs by equilibrium dialysis method. Type of data set: ADME, cell-free. An outline of the steps:
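Fraction unbound determined in plasma from rat, cynomolgus monkey and human.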

Data set [13] deals with T2, Muscarinic acetylcholine receptor M5 (Homo sapiens) (UniProt P08912).
T2 sequence (whole entry): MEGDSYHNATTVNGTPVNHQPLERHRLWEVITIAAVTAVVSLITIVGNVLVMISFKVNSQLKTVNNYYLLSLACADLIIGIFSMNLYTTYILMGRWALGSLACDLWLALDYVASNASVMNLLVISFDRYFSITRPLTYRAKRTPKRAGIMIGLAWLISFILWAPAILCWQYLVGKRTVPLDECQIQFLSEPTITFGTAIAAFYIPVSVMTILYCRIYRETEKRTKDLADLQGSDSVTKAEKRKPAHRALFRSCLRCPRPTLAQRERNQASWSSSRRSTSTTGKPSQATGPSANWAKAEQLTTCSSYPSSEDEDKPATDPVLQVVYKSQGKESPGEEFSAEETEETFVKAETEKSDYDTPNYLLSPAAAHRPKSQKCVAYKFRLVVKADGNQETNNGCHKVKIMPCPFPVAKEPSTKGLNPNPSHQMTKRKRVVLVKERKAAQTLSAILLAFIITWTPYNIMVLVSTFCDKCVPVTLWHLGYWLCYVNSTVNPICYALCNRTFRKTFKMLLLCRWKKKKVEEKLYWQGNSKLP
The experiment in a line: Negative allosteric modulation of human muscarinic acetylcholine receptor M5 expressed in CHO cells assessed as reduction of acetylcholine-induced calcium mobilization at 10 uM incubated for 150 secs prior to acetylcholine induction by Fluo-4 AM staining-based fluorescence assay relative to control. It counts as functional, cell-based. Also noted: scale not given: the % may be the effect or the level left.

Data set [14] concerns the target T3, Muscarinic acetylcholine receptor M5 (Rattus norvegicus, UniProt P08911).
T3 sequence (P08911 whole entry): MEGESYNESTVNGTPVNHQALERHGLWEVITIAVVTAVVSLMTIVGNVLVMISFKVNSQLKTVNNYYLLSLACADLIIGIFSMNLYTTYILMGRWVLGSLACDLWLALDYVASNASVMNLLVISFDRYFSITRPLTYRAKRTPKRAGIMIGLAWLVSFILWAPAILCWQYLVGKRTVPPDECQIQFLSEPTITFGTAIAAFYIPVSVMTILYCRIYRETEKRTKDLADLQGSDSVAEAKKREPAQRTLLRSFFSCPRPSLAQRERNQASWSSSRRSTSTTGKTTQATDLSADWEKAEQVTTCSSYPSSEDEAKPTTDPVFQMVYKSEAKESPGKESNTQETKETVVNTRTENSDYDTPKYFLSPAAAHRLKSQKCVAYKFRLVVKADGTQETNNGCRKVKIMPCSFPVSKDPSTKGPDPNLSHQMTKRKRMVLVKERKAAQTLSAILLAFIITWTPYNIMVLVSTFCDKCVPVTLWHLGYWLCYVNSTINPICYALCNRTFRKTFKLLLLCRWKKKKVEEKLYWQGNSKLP
The experiment in a line: Negative allosteric modulation of rat muscarinic acetylcholine receptor M5 expressed in CHO cells assessed as inhibition of acetylcholine-induced calcium mobilization incubated for 150 secs prior to acetylcholine induction by Fluo-4 AM staining-based fluorescence assay. Type of data set: functional, cell-based.

The target of data set [15] is T4, Muscarinic acetylcholine receptor M5 (Homo sapiens, UniProt P08912).
T4 sequence (P08912 whole entry): T2 sequence (whole entry)
The data set is described as follows: Negative allosteric modulation of human muscarinic acetylcholine receptor M5 expressed in CHO cells assessed as inhibition of acetylcholine-induced calcium mobilization incubated for 150 secs prior to acetylcholine induction by Fluo-4 AM staining-based fluorescence assay. Type of data set: functional, cell-based.

The record followed here is ChEMBL document CHEMBL3102750 (J Med Chem, 2013).

The IC50 is the concentration that gives 50% inhibition. By inhibition is commonly meant how much of the control response was suppressed. As usually defined, the Vdss is the apparent volume that relates the amount in the body to the concentration in plasma or blood. By Tmax is commonly meant the time from dosing to the highest level.

Chain of Cytochrome P450 2C9 (P11712 whole entry): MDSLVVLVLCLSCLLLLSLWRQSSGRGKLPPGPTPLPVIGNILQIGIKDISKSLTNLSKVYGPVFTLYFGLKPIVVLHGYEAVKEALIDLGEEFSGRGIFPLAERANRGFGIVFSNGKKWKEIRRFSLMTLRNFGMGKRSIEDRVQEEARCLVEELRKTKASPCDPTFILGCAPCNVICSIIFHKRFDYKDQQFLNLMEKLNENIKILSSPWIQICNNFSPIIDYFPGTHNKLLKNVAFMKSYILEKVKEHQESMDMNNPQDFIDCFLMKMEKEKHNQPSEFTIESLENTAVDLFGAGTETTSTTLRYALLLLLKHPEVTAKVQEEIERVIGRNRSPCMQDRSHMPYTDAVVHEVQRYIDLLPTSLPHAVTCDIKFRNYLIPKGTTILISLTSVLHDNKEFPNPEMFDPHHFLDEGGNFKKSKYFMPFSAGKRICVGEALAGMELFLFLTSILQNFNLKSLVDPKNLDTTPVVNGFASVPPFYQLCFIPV
Chain of Cytochrome P450 2D6 (P10635 whole entry): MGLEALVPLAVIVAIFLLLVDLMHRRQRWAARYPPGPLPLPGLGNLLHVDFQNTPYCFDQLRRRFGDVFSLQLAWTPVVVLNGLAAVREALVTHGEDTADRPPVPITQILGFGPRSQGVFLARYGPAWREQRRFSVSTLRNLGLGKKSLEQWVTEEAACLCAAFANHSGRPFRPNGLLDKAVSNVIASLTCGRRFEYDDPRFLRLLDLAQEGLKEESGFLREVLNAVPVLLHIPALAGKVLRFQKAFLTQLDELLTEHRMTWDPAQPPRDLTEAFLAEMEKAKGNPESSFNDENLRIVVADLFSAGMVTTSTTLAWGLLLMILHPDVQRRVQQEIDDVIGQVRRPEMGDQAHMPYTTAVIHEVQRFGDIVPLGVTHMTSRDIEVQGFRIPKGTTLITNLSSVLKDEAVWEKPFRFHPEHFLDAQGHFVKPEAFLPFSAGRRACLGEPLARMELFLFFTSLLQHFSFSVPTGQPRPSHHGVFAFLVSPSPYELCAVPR
Chain of Cannabinoid receptor 1 (Homo sapiens) (P21554 whole entry): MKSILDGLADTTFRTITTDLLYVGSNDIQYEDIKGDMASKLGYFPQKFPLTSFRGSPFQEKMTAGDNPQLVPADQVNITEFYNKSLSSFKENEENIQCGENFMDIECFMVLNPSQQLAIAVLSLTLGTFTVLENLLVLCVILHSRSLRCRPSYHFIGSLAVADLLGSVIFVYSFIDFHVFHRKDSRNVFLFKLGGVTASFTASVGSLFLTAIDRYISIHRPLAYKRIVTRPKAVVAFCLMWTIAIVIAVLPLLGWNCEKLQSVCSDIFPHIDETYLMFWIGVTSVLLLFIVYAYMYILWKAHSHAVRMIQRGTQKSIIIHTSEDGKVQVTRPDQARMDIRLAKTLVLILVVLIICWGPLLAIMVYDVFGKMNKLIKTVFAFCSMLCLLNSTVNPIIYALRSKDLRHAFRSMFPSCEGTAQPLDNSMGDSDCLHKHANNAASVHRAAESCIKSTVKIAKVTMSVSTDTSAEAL

In the case of `O=C(c1ccc(F)c(F)c1)N1CCN2C(=O)c3ccccc3[C@@]12c1ccc(Cl)cc1`, the BPR in data set [1] is given as 1.8. Moreover, the Fu was 0.003 in [2] and 0.013 in data set [12]. Further, in [3], the “K(p,uu,brain)” value came to 0.2. Also, the results for the 50% inhibitory concentration (IC50) in data set [4], in data set [5] and in data set [11] were 7.4 µM, 26 µM and greater than 30 µM, respectively. In data set [6], the inhibition came out at 66%. The Vdss in data set [7] was determined as 1.9 L/kg. Besides, the “beta t1/2” value in [8] amounted to 10 h. In addition, the half-life in data set [9] is 80 h. Besides, the Tmax in data set [10] was determined as 7 h.
As to `O=C(c1ccc(F)c(F)c1)N1CCN2C(=O)c3ccccc3C12c1ccccc1` (stereo unspecified), in [13], the Activity came to 0%. The IC50 in data set [11] is greater than 30 µM; in data set [14], 2.1 µM; in data set [15] it was 1.05 µM.
